Activity calls are given as the source filed them. The calls are words filed in the database; no cut-off is given here.

Our source for the IC50, Activity and inhibition values is ChEMBL document CHEMBL2396631, “(+)-Altholactone exhibits broad spectrum immune modulating activity by inhibiting the activation of pro-inflammatory cytokines in RAW 264.7 cell lines” (Bioorg Med Chem, 2013).

Data set [1] in a line: Inhibition of LPS-induced NF-kappaB activation in mouse RAW264.7 cells after 18 hrs by luciferase assay. The format is cell-based. The settings on record: RAW264.7, 18 h. In outline: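 RAW264.7 cells stably carrying an NF-κB luciferase reporter plated at 5 × 10⁴ per well and allowed 24 h recovery. Then treated with compound plus LPS 100 ng/mL for 18 h. Lysates read after adding luciferase assay reagent. IC50 given as mean ± SE, n = 3.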

Data set [2] concerns RAW264.7. As to the kind of experiment: Cytotoxicity against mouse RAW264.7 cells after 18 hrs by MTT assay. The class given is cell-based. The note with it: RAW264.7, 18 h. In outline:
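Murine macrophage RAW264.7 cells exposed to compound about 18 h, tested at 6.25–100 µM from DMSO stock. MTT added for 2 h, formazan dissolved in DMSO and read at 570 nm. IC50 given as mean ± SE, n = 3.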
(Tetrazolium assays rely on reduction of a dye to a coloured formazan, in cell work by metabolically active cells.)

Another data set relates to MCF-10A. Briefly: Cytotoxicity against human MCF10A cells up to 100 uM after 20 hrs by MTT assay. The format is cell-based. In outline: (§1)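 Non-tumorigenic MCF-10A and tumorigenic MCF-7, MDA-MB-231, PC3 and LNCaP cells grown in 96-well plates in their own growth media. Treated with 6.25, 12.5, 25, 50 or 100 µM compound from DMSO stock for 20 h, then MTT added for 2 h. Formazan dissolved in DMSO and absorbance read at 570 nm.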

The test system of data set [3] is RAW264.7. Briefly: Antiinflammatory activity in mouse RAW264.7 cells assessed as inhibition of LPS-induced nitric oxide production after 24 hrs by Griess assay. The format is functional, cell-based. The note with it: RAW264.7, 24 h. The procedure, abridged:
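Cells plated in RPMI1640, 24 h at 37 °C; medium changed, then compound plus E. coli 055:B5 LPS added. Supernatant mixed with Griess reagent (sulfanilamide/naphthylethylenediamine in H3PO4), 30 min at room temperature in the dark. IC50 given as mean ± SE, n = 3.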
In general terms: Nitrite, measured by Griess reagent, commonly stands in for NO production.

Data set [4] deals with RAW264.7. As to the kind of experiment: Antiinflammatory activity in mouse RAW264.7 cells assessed as reduction of LPS-induced iNOS expression at 5 uM after 4 hrs by Western blot analysis. The class given is functional, cell-based. In outline: (§2)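 Near-confluent cells treated with rising compound concentrations (1.5–12.0 µM) plus LPS for 4 h at 37 °C. Lysed directly in SDS loading buffer, sonicated, heated, run on 4–15% gels, then transferred. Probed for phospho-IκBα, IκBα, iNOS and COX-2, with β-actin as the loading reference; HRP secondaries used.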
(A western blot detects proteins with antibodies after separation by electrophoresis.)

The next data set concerns MCF7. As to the kind of experiment: Cytotoxicity against human MCF7 cells up to 100 uM after 20 hrs by MTT assay. The format is cell-based. The note with it: mcf7, 20 h. In outline: as §1
Data set [5] relates to RAW264.7. As to the kind of experiment: Antiinflammatory activity in mouse RAW264.7 cells assessed as reduction of LPS-induced iNOS mRNA expression by quantitative real-time PCR analysis. The format is functional, cell-based. The procedure, abridged: (§3)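 Cells treated with compound (0.7–12.5 µM) plus LPS 100 ng/mL. Total RNA analysed by SYBR Green real-time qPCR, with each gene normalised to GAPDH. Mean ± SD of three independent experiments; one-way ANOVA, p < 0.05 taken as significant.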

The subject of data set [6] is RAW264.7. Briefly: Antiinflammatory activity in mouse RAW264.7 cells assessed as reduction of LPS-induced G-CSF mRNA expression by quantitative real-time PCR analysis. The format is functional, cell-based. In outline:
as §3

Data set [7] deals with RAW264.7. As to the kind of experiment: Antiinflammatory activity in mouse RAW264.7 cells assessed as reduction of LPS-induced MCP1 mRNA expression by quantitative real-time PCR analysis. The format is functional, cell-based. The procedure, abridged:
as §3

The test system of data set [8] is RAW264.7. As to the kind of experiment: Antiinflammatory activity in mouse RAW264.7 cells assessed as reduction of LPS-induced COX2 expression at 5 uM after 4 hrs by Western blot analysis. The format is functional, cell-based. The procedure, abridged:
as §2

Data set [9] has as its system RAW264.7. Briefly: Inhibition of LPS-induced NF-kappaB activation in mouse RAW264.7 cells assessed as reduction of IkappaBalpha phosphorylation at 1.5 to 12 uM after 4 hrs by Western blot analysis. The format is cell-based. The procedure, abridged: as §2
Data set [10] concerns RAW264.7. As to the kind of experiment: Antiinflammatory activity in mouse RAW264.7 cells assessed as reduction of LPS-induced IFN-beta mRNA expression by quantitative real-time PCR analysis. The format is functional, cell-based. The procedure, abridged: as §3
For data set [11], the system named is RAW264.7. As to the kind of experiment: Antiinflammatory activity in mouse RAW264.7 cells assessed as reduction of LPS-induced IL-6 mRNA expression by quantitative real-time PCR analysis. The class given is functional, cell-based. The procedure, abridged: as §3
Data set [12] has as its system RAW264.7. As to the kind of experiment: Antiinflammatory activity in mouse RAW264.7 cells assessed as reduction of LPS-induced IP-10 mRNA expression by quantitative real-time PCR analysis. The class given is functional, cell-based. The procedure, abridged:
as §3

Data set [13] has as its system RAW264.7. Briefly: Antiinflammatory activity in mouse RAW264.7 cells assessed as reduction of LPS-induced COX2 mRNA expression by quantitative real-time PCR analysis. The class given is functional, cell-based. The procedure, abridged:
as §3

Another data set relates to MDA-MB-231. Briefly: Cytotoxicity against human MDA-MB-231 cells up to 100 uM after 20 hrs by MTT assay. The class given is cell-based. The note with it: mda-mb-231, 20 h. In outline:
as §1

The test system of data set [14] is RAW264.7. Briefly: Antiinflammatory activity in mouse RAW264.7 cells assessed as reduction of LPS-induced IL-1beta mRNA expression by quantitative real-time PCR analysis. The format is functional, cell-based. In outline: as §3
In a further data set the test system is LNCaP. Briefly: Cytotoxicity against human LNCAP cells up to 100 uM after 20 hrs by MTT assay. The class given is cell-based. The procedure, abridged: as §1
The test system of a further data set is PC-3. As to the kind of experiment: Cytotoxicity against human PC3 cells up to 100 uM after 20 hrs by MTT assay. The format is cell-based. The note with it: pc-3, 20 h. In outline:
as §1

The term IC50 denotes the point on the concentration scale where inhibition reaches its midpoint. On to `CC(=O)O[C@H]1[C@@H]2OC(=O)C=C[C@@H]2O[C@@H]1c1ccccc1` [(+)-3-O-ACETYLALTHOLACTONE], for which the IC50 in [1] was determined as 34.3 µM; in the data set on RAW264.7 [2], 36.1 µM.
For `O=C1C=CC[C@H](/C=C/c2ccccc2)O1` [GONIOTHALAMIN], the IC50 is 27.4 µM in data set [1] and 34.2 µM with RAW264.7 [2].
For the compound `O=C1C=C[C@@H]2O[C@H](c3ccccc3)[C@@H](O)[C@@H]2O1` [ALTHOLACTONE], the Activity entry in the data set on MCF-10A, in the data set on MCF7, with MDA-MB-231, with LNCaP and with PC-3 was “Non-toxic” throughout. The IC50 with RAW264.7 [3] was 0.8 µM; in data set [1] it was 6.7 µM; in the data set on RAW264.7 [5], 2 µM; in the data set on RAW264.7 [6], 4 µM; with RAW264.7 [7] it was 4 µM; with RAW264.7 [10], 0.8 µM. The IC50 in the data set on RAW264.7 [11] turned out to be 0.9 µM; in the data set on RAW264.7 [12], 5 µM; in the data set with RAW264.7 [13], 3 µM; in the data set with RAW264.7 [2] it was 43.4 µM; in the data set on RAW264.7 [14] it was 3 µM. For the same compound, the inhibition entry in the data set on RAW264.7 [4], in the data set on RAW264.7 [8] and with RAW264.7 [9] was “Active” throughout.
